Data: ChEMBL document CHEMBL1129795, “2-Azetidinone cholesterol absorption inhibitors: structure-activity relationships on the heterocyclic nucleus” (1996)

How the values were obtained:
[1] = system: Cricetinae gen. sp.; assay: In vivo for cholesterol absorption inhibitory activity using 7-day cholesterol-fed hamster model (expressed as percent change in cholesteryl esters at 50 mg/kg/day); assay type: functional, Cricetulus griseus
Procedure, shortened: (§1)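 Hamsters were fed a high-cholesterol diet for 7 days and gavaged once daily with compound in 0.2 mL corn oil. On the last day, animals were sacrificed and hepatic and serum lipids were determined. Results are given as percent change in hepatic cholesteryl ester or serum cholesterol concentration versus diet-fed controls gavaged with corn oil without drug.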

[2] = target: T1, Sterol O-acyltransferase 1 (Rattus norvegicus) (UniProt O70536); assay: In vitro for inhibitory activity against Acyl coenzyme A:cholesterol acyltransferase 1 from rat liver microsomes at 50 uM
T1 sequence (whole entry): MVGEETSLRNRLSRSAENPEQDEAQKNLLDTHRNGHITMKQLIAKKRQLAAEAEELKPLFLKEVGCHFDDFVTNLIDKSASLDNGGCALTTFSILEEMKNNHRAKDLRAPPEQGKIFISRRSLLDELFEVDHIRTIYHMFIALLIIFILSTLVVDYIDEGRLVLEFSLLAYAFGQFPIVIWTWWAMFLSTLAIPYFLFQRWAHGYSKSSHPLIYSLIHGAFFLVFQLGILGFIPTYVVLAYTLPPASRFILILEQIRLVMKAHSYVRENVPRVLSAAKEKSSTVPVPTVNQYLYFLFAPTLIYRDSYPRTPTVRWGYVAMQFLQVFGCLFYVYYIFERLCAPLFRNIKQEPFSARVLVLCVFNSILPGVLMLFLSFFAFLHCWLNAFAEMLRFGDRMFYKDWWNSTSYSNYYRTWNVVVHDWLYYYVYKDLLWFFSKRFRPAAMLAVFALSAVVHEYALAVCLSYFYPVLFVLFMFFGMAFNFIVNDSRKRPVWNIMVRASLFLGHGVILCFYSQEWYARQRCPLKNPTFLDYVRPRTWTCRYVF
Procedure, shortened: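 Rat liver microsomes were used to measure ACAT activity as the formation of cholesteryl [3H]oleate from cholesterol and [3H]oleoyl CoA. Results are given as percent inhibition at a single concentration.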

[3] = system: Cricetinae gen. sp.; assay: In vivo cholesterol absorption inhibitory activity using 7-day cholesterol-fed hamster model (expressed as percent change in serum cholesterol at 50 mg/kg/day); assay type: functional, Cricetulus griseus; procedure, shortened: as §1
[4] = system: Cricetinae gen. sp.; assay: Compound was tested in vivo for Cholesterol absorption inhibitory activity by using 7-day cholesterol-fed hamster model.(change in serum cholesterol( tested at 50 mg/kg/day).; assay type: functional; procedure, shortened: as §1
[5] = system: Cricetinae gen. sp.; assay: Compound was tested in vivo for Cholesterol absorption inhibitory activity by using 7-day cholesterol-fed hamster model.(change in % change in cholesteryl esters(tested at 50 mg/kg/day).; assay type: functional, Cricetulus griseus; procedure, shortened: as §1

| SMILES | Change [1] [%] | inhibition [2] [%] | Change [3] [%] | Change [4] [%] | Change [5] [%] |
| --- | --- | --- | --- | --- | --- |
| COc1ccc(N2C(=O)[C@H](CCCc3ccccc3)[C@H]2c2cccc(OC)c2)cc1 | -24 | 21 | -17 | – | – |
| COc1ccc(N2C(=O)[C@H](CCCc3ccccc3)[C@H]2c2ccc(O)c(O)c2)cc1 | – | – | – | 0 | – |
| COc1ccc(N2C(=O)[C@H](CCCc3ccccc3)[C@H]2c2ccc([N+](=O)[O-])cc2)cc1 | 0 | 21 | -11 | – | – |
| COc1ccc(N2C(=O)[C@H](CCCc3ccccc3)[C@H]2c2ccc(N)cc2)cc1 | 0 | 63 | 0 | – | – |
| COc1ccc(N2C(=O)[C@H](CCCc3ccccc3)[C@H]2c2ccc(O)cc2)cc1 | -48 | 8 | -16 | – | – |
| CCOc1ccc([C@@H]2[C@H](CCCc3ccccc3)C(=O)N2c2ccc(OC)cc2)cc1 | -93 | 79 | -48 | – | – |
| COc1ccc(N2C(=O)[C@H](CCCc3ccccc3)[C@H]2c2ccc(OC(C)C)cc2)cc1 | -94 | 59 | -38 | – | – |
| COc1ccc(N2C(=O)[C@H](CCCc3ccccc3)[C@H]2c2ccccc2)cc1 | -15 | 22 | -6 | – | – |
| COc1ccc(N2C(=O)[C@@H](CCCc3ccccc3)[C@H]2c2cccc(OC)c2)cc1 | -54 | 39 | -19 | – | – |
| COc1ccc(N2C(=O)[C@@H](CCCc3ccccc3)[C@H]2c2ccc(O)cc2)cc1 | -75 | 20 | -31 | – | – |
| CCCCCCCCCC[C@@H]1C(=O)N(c2ccc(OC)cc2)[C@@H]1c1ccc(OC)cc1 | – | – | – | 0 | -15 |
| CCOc1ccc([C@@H]2[C@@H](CCCc3ccccc3)C(=O)N2c2ccc(OC)cc2)cc1 | -98 | 68 | -52 | – | – |
| COc1ccc(N2C(=O)[C@H](CCCc3ccccc3)[C@H]2c2ccc(OC)c(OC)c2)cc1 | -33 | 53 | -11 | – | – |
| CCC(=O)Oc1ccc(N2C(=O)[C@H](CCCc3ccccc3)[C@H]2c2ccc(OC)cc2)cc1 | – | – | – | -22 | -54 |
| COc1ccc([C@@H]2[C@H](CCCc3ccccc3)C(=O)N2c2ccc(OC)cc2)cc1 | -95 | – | -45 | – | – |
| COc1ccc([C@H]2N(c3ccccc3)C(=O)[C@]2(F)CCCc2ccccc2)cc1 | -17 | – | -10 | – | – |
| COc1ccc(N2C(=O)C(CCCc3ccccc3)C2(c2ccc(OC)cc2)c2ccc(OC)cc2)cc1 (configuration not stated) | 0 | – | -9 | – | – |
| COc1ccc([C@@H]2[C@@H](CCCc3ccccc3)C(=O)N2c2ccc(S(C)(=O)=O)cc2)cc1 | -39 | – | 0 | – | – |

| SMILES | Change [1] [%] | inhibition [2] [%] | Change [3] [%] | Change [4] [%] | Change [5] [%] |
| --- | --- | --- | --- | --- | --- |
| COc1ccc([C@@H]2[C@H](C)C(=O)N2c2ccc(OC)cc2)cc1 | 0 | – | 0 | – | – |
| COc1ccc([C@H]2NC(=O)[C@@H]2CCCc2ccccc2)cc1 | 0 | – | 0 | – | – |
| COc1ccc(N2C(=O)[C@@H](CCCc3ccccc3)[C@H]2c2ccccc2)cc1 | 0 | – | 0 | – | – |
| COc1ccc([C@@H]2[C@@H](CCCc3ccccc3)C(=O)N2c2ccc(Oc3ccccc3)cc2)cc1 | -49 | – | -28 | – | – |
| COc1ccc([C@@H]2[C@@H](CCCc3ccccc3)C(=O)N2C)cc1 | 0 | – | 0 | – | – |
| COc1ccc([C@H]2N(c3ccc(OC)cc3)C(=O)C2(c2ccccc2)c2ccccc2)cc1 | 0 | – | 0 | – | – |
| COc1ccc([C@@H]2[C@@H](CCCCc3ccccc3)C(=O)N2c2ccc(OC)cc2)cc1 | -23 | – | -8 | – | – |
| CCCCCCCCCC[C@H]1C(=O)N(c2ccc(OC)cc2)[C@@H]1c1ccc(OC)cc1 | – | – | – | 0 | -18 |
| COc1ccc([C@@H]2[C@H](CCCC3CCCCC3)C(=O)N2c2ccc(OC)cc2)cc1 | -28 | – | 12 | – | – |
| COc1ccc(N2C(=O)[C@H](CCCc3ccccc3)[C@H]2c2ccc(C)cc2)cc1 | -21 | 18 | -20 | – | – |
| COc1ccc(N2C(=O)[C@@H](CCCc3ccccc3)[C@H]2c2ccc3c(c2)OCO3)cc1 | 0 | – | 0 | – | – |
| COc1ccc([C@@H]2[C@@H](CCCc3ccccc3)C(=O)N2c2ccc3c(c2)OCO3)cc1 | -52 | – | -19 | – | – |
| COc1ccc(N2C(=O)[C@H](CCCc3ccccc3)[C@H]2c2ccc(CO)cc2)cc1 | -46 | -6 | -21 | – | – |
| COc1ccc(N2C(=O)C(CCCc3ccccc3)C23c2ccc(OC)cc2-c2cc(OC)ccc23)cc1 (configuration not stated) | -22 | – | -22 | – | – |
| COc1ccc([C@@H]2[C@@H](CCCc3ccccc3)C(=O)N2c2ccc(C(C)=O)cc2)cc1 | -90 | – | -40 | – | – |
| COc1ccc([C@@H]2[C@@H](CCCC3CCCCC3)C(=O)N2c2ccc(OC)cc2)cc1 | -47 | – | -23 | – | – |
| COc1ccc(N2C(=O)[C@H](CCCc3ccccc3)[C@H]2c2ccc(S(C)(=O)=O)cc2)cc1 | -75 | – | -26 | – | – |
